Assay results from BindingDB's records for doi:10.1021/acsmedchemlett.0c00208 (University of Bonn, 2020).

Target: T1, N-arachidonyl glycine receptor (Homo sapiens, UniProt Q14330)
T1 sequence (Q14330 whole entry): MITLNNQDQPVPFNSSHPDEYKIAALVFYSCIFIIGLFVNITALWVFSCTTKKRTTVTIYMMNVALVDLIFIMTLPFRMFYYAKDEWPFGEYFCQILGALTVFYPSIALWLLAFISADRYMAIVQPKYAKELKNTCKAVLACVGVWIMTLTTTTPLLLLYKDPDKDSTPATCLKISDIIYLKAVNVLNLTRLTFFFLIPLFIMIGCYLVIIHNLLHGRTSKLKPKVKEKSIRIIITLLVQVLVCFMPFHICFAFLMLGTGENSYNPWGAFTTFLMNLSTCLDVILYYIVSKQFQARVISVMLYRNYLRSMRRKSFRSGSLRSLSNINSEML
Assay: […] at Prolink1-tagged human GPR18 receptor expressed in CHO cells assessed as […] by measuring 2-(3-(6-(4-chlorophenoxy)hexyloxy)benzylidene)-6,7-dihydro-2H-imidazo[2,1-b][1,3]thiazin-3(5H)-one IC50 at 1 uM after 90 mins by beta-galactosidase based topcount luminescence analysis
Outline: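 Human GPR18 stably expressed in CHO cells, β-arrestin enzyme complementation. Antagonist concentration-inhibition curves run against a fixed 1 μM agonist stimulus. IC50 and maximal inhibition derived from curves; means of three independent experiments, each in duplicate.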

**Q.** How did the IC50 turn out when `Cn1c(=O)c2c(nc3n2CCCN3CCc2c[nH]c3ccccc23)n(C)c1=O` [9-(2-(1H-indol-3-yl)ethyl)-1,3-dimethyl-6,7,8,9-tetrahydropyrimido[1,2-a]purine-2,4(1H,3H)-dione] was run?
**A.** 944 nM
